Screening results from PubChem BioAssay.
RGS4 pot – RGS4 potentiators or activators, primary screen, cell-based, HEK293 M3R inducible RGS4, calcium flux; carbachol calcium flux Fluo4; hits give low values; B-score at 10 µM; 310,000 tested, 0.92% active; AID 463111, 2010;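 active = B-score of the integrated calcium signal more than 4 SD below the library mean, with starting fluorescence not abnormally high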;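 note: negative B-score means reduced calcium response which marks RGS4 activation or potentiation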
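Test system: HEK293 cells with stable M3R and inducible RGS4; also added: carbachol at ECmax as muscarinic agonist stimulus; schedule: dye loading 30 min 37 °C, buffer rest 30 min RT; technique: kinetic calcium fluorescence imaging with Fluo4-AM dye, 2 µM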
RGS4 block – RGS4 inhibitors, primary screen, cell-based, HEK293 M3R inducible RGS4, calcium flux; Regulator of G-protein signaling 4 (Homo sapiens), P49798; Fluo-4 calcium flux; hits give high values; triggered by carbachol at its EC20; B-score at 10 µM; 310,000 tested, 0.45% active;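 active = B-score, a plate-corrected calcium signal, over three deviations above library mean, with baseline fluorescence within five deviations of library mean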;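 note: RGS4 expression induced by doxycycline in cells with stable M3 receptor; B-score is computed from the integrated fluorescence ratio over baseline after carbachol; higher B-score means a larger calcium signal and so more RGS4 inhibition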
Target sequence (P49798 whole entry, looked up): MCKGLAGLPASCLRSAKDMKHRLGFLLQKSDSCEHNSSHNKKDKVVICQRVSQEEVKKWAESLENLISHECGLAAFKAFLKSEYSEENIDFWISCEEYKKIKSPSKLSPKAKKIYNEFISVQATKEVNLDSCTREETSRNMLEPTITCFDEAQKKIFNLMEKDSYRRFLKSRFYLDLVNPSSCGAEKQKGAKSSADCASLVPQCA
MrgX1 antag – antagonists of human MrgX1 receptor, primary screen, HEK293 cells, Fluo-4 calcium flux; 310,000 tested, 1.3% active; Mas-related G-protein coupled receptor member X1 (Homo sapiens), Q96LB2; BAM8-22 antagonism; hits give low values; B-score at 10 µM;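 active = calcium-response B-score plate-corrected more than 3 library SD below zero, starting fluorescence within 5 deviations, no agonist response on first addition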;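 note: peak minus trough fluorescence over baseline after final BAM8-22 challenge near maximal dose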
Target sequence (Q96LB2 whole entry, looked up): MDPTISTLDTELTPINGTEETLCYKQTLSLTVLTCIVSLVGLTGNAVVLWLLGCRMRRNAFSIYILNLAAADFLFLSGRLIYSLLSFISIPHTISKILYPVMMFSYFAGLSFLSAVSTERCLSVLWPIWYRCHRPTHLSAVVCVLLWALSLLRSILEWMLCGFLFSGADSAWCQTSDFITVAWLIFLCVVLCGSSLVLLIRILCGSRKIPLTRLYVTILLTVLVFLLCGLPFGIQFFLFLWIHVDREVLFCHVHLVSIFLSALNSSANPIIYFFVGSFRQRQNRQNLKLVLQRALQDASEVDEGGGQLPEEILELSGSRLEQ
Lipid droplet – inhibitors of hepatocyte lipid droplet formation, primary screen, imaging, high-throughput imaging, BODIPY stain; AML12 mouse hepatocytes, oleate lipid droplets; inhibition, % at 6.5 µM; 240,000 tested, 0.4% active; AID 1656, 2009;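 active = lipid droplet intensity inhibited by at least 50%, with more than 500 cells counted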
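Assay system: AML12 hepatocytes (mouse); Probe or stimulus: oleic acid at 100 µM to induce lipid droplet formation; Dosing: compound at 6.5 µM only; Schedule: compound with oleate, overnight; Detection: fluorescence imaging, 20x objective, two fields per well; Measure: % inhibition of lipid droplet signal.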
MrgX1 PAM – positive allosteric modulators of MrgX1, primary screen, HEK293 cells, Fluo-4 calcium flux. Mas-related G-protein coupled receptor member X1 (Homo sapiens), Q96LB2. FDSS; hits give high values. B-score at 10 µM. 310,000 tested, 0.63% active;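 active = plate-corrected calcium response at least 3 library SD above typical, normal starting fluorescence, not activating the receptor alone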;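 note: compound read alongside a low EC10 to EC30 dose of BAM8-22 agonist; peak minus trough fluorescence over baseline measured at the second addition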
MrgX1 agonist – agonists of human MrgX1 receptor, primary screen, HEK293 cells, Fluo-4 calcium flux; Fluo-4 calcium fluorescence, agonist mode; hits give high values; AID 588627, 2011; 310,000 tested, 0.44% active; B-score at 10 µM;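 active = calcium response B-score plate-corrected fluorescence ratio at least 3 library SD, with starting fluorescence B-score inside 5 SD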
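Material: MrgX1-expressing HEK293 cells; input: 15,000 cells per well; doses: test compound given as first of three sequential additions; schedule: overnight plating before 1 h dye loading; technique: Fluo-4 NW calcium-flux fluorescence, kinetic read; evaluation: baseline-normalised fluorescence change ratio, B-scored; control set: plate-wise positive and negative controls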
MrgX1 PAM conf – MrgX1 positive allosteric modulators, duplicate retest, confirmation, HEK293 cells, Fluo-4 calcium flux. shares compounds with MrgX1 PAM. Fluo-4 calcium fluorescence, FDSS. activation (ratio percentage), % at 10 µM. 1,200 tested, 13% active. AID 602413, 2012;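 active = ratio at least 3 SD above the weak peptide control, stable starting fluorescence, no direct agonism earlier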;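 note: compound followed by low BAM8-22 agonist challenge near EC20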
MrgX1 ant reconf – MrgX1 receptor antagonists, duplicate retest, confirmation, HEK293 cells, Fluo-4 calcium flux. shares compounds with MrgX1 antag. BAM8-22 calcium flux; hits give low values. remaining BAM8-22 calcium response % of control (hits give low values), % at 10 µM. 2,300 tested, 19% active. AID 602420, 2012;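 active = remaining agonist calcium response no higher than 100% minus 3 SD of agonist-only control wells, with starting fluorescence near control levels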;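 note: agonist BAM8-22 given at a near maximal EC90 to ECmax level; peak minus minimum fluorescence divided by baseline after agonist addition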
HEK293 Ca flux – nonspecific calcium signal in parental HEK293, confirmation, counter-screen for MrgX1 antagonist project, parental HEK293 cells, Fluo-4 calcium flux; shares compounds with MrgX1 antag; Fluo-4 calcium fluorescence, FDSS; fluorescence ratio F(max-min)/F0 at 10 µM; 4,000 tested, 2% active; AID 624111, 2012;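 active = duplicate-averaged calcium fluorescence ratio at least three times the standard deviation of buffer wells, a nonspecific response in parental cells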
HEK293 Ca counter – calcium response in parental HEK293 cells, primary screen, counter-screen for MrgX1 allosteric activator project, cell-based, Fluo-4 calcium flux, duplicate | 4,000 tested, 0.4% active | fluorescence ratio F(max-min)/F0 at 10 µM | shares compounds with MrgX1 antag | Fluo-4 fluorescence ratio; hits give high values;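 active = calcium fluorescence ratio, averaged over duplicates, at least 3 SD of the buffer-well ratio, meaning a nonspecific response in receptor-free cells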;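 note: untransfected parental HEK293 lacking MrgX1 used as counterscreen for MrgX1 allosteric activators; fluorescence change taken during the second addition on a kinetic imager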
HEK293 Ca cntr2 – calcium response in parental HEK293 cells, primary screen, counter-screen for MrgX1 agonist project, cell-based, Fluo-4 calcium flux, duplicate, agonist mode | shares compounds with MrgX1 antag | Fluo-4 calcium fluorescence (FDSS); hits give high values | AID 624115, 2012 | 4,000 tested, 8.7% active | fluorescence ratio F(max-min)/F0 at 10 µM;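 active = calcium fluorescence ratio at least three times the spread of buffer wells, meaning a non-specific response in parental cells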
An asterisk follows results filed as active; i = inactive; · = no result given. Most compounds without a hit are left out; they make up all but 3.8% or so of the library.

SMILES	RGS4 pot	RGS4 block	MrgX1 antag	Lipid droplet	MrgX1 PAM	MrgX1 agonist	MrgX1 PAM conf	HEK293 Ca flux	HEK293 Ca counter	HEK293 Ca cntr2	others
COc1ccc(C(=O)Nc2cccc(-c3cc4ccccc4oc3=O)c2)cc1[N+](=O)[O-]	·	·	i	-17	i	i	·	·	·	·
Cc1cc2c(c(SCC(N)=O)n1)C(=O)OC2	i	i	i	11	6.7*	i	i	i	i	i
COc1ccccc1C(O)(c1ccccc1)C(CN1CCOCC1)c1ccccc1 (stereo not drawn)	i	i	i	-8	9.1*	i	i	i	i	i
CCc1cc(=O)n2c([nH]c3ccccc32)c1C#N	i	i	i	10	i	i	·	·	·	·
CC1CCC2(CC1)C(Nc1cccc(Cl)c1)=NC(=S)N2CC#N (stereo not drawn)	i	i	i	2	8.3*	i	i	i	i	i
O=C(CSc1nnc2c(n1)[nH]c1ccccc12)Nc1ccc(S(=O)(=O)Nc2ncccn2)cc1	i	i	·	40	·	·	·	·	·	·
CC1(C)CC(=O)c2sc(NC(=O)C3COc4ccccc4O3)nc2C1 (stereo not drawn)	i	i	i	-5	9.4*	i	i	i	i	i
Cc1cc(-c2nnnn2-c2ccc(C(F)(F)F)cc2)no1	i	i	i	-8	7*	i	i	i	i	i
Clc1ccc(C#Cc2cccnc2)cc1	i	i	i	·	i	i	·	·	·	·
Cc1ccc(N(CC(=O)NCc2ccccn2)S(=O)(=O)c2ccccc2)cc1C	i	i	i	9	i	i	·	·	·	·
Cc1ccc(N=Cc2sc(O)c3ccccc23)cc1	i	i	-6.9*	-19	7*	i	i	i	i	i	MrgX1 ant reconf=75%*
N#C/C(=C\c1c(N2CCN(Cc3ccccc3)CC2)nc2ccccn2c1=O)S(=O)(=O)c1ccccc1	i	i	i	-5	i	i	·	·	·	·
CCOc1ccc(/C=C(\C)C(=O)c2c(C)cc(C)[nH]c2=O)cc1	i	i	i	2	i	i	·	·	·	·
Cc1ccc2nc(SC(C)C(=O)N3CCOCC3)[nH]c2c1 (stereo not drawn)	i	i	i	-7	7.3*	i	i	i	i	i
CCOC(=O)C(=O)Nc1nnc(CCc2ccccc2)s1	i	i	i	-77	7.7*	i	i	i	i	i
Cc1ccc(NC2=C(Cl)C(=O)OC2OC(=O)c2ccc(C)cc2)cc1 (stereo not drawn)	i	i	i	-11	8.6*	i	i	i	i	i
COc1cc(/C=C/c2nc3ccccc3c(=O)[nH]2)cc(Cl)c1O	i	i	i	19	i	i	·	·	·	·
CN(C)S(=O)(=O)Oc1cccc(C(=O)Nc2ccc(Cl)cc2)c1	i	i	i	·	7.7*	i	i	i	i	i
Cc1ccc(CNC(=O)CCS(=O)(=O)c2cc3c(cc2Cl)NC(=O)CO3)cc1	i	i	i	-19	i	i	·	·	·	·
CC(C)S(=O)(=O)C1=NSC2=NC(=O)/C(=C\c3ccc(OC(=O)c4ccco4)cc3)C(=N)N21	i	i	i	-16	35*	i	i	i	i	i
OC(Cn1cncn1)(c1ccccc1)c1ccccc1	i	i	i	-1	i	i	·	·	·	·
CC(C)c1ccc(C(N)=S)cc1	i	i	i	4	14*	i	i	i	i	i
CCN(c1ccccc1)S(=O)(=O)c1ccc(N)c(OC)c1	i	i	i	-2	6.6*	i	i	i	i	i
NCCCC[C@H]1CN=C(N)N1CCc1cccc2ccccc12	i	i	i	·	33*	i	i	i	i	i
COc1cc(NC(=O)C(Cc2ccccc2)n2cccc2)cc(OC)c1 (stereo not drawn)	i	i	i	1	7.1*	i	i	i	i	i
SMILES	RGS4 pot	RGS4 block	MrgX1 antag	Lipid droplet	MrgX1 PAM	MrgX1 agonist	MrgX1 PAM conf	HEK293 Ca flux	HEK293 Ca counter	HEK293 Ca cntr2	others
Clc1ccccc1Nc1nnc(-c2ccncc2)s1	i	i	i	2	9.6*	i	i	i	i	i
N#Cc1c(N)sc2c1CCN(CCc1ccccc1)C2	i	i	i	2	i	i	·	·	·	·
CC(=O)c1ccc(N2CCC(C)CC2)c(F)c1	i	i	i	-10	i	i	·	·	·	·
CC1Sc2ccc(Cl)cc2-c2nc(N)ncc21 (stereo not drawn)	i	i	i	3	11*	i	i	i	i	i
Cc1nc2ccccc2cc1OCc1ccccc1	i	i	i	·	6.6*	i	i	i	i	i
COc1ccc(-c2csc(NC(=O)CS(=O)(=O)c3ccccc3)n2)cc1	i	i	i	·	12*	i	6.8%*	i	i	i
